Assay outcomes: PubChem, Broad Institute
SR-BI uptake up = enhances SR-BI lipid uptake from DiI-HDL | CHO ldlA[mSR-BI] cells, DiI-HDL uptake fluorescence, 3 h; 100 = double the neutral-control signal | hit rate 0.096% among 320,000 | activation, % at 12.5 µM;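 active means mean replicate activation of at least 60% and every replicate at or above 60%; inconclusive means mean or all-replicate condition met, but not both; inactive means mean below 60% and not all replicates reaching 60%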;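 further: 0% = median plate neutral-control signal and 100% = twice that signal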
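Assay system: LDL receptor-deficient CHO ldlA cells overexpressing murine SR-BI / Medium: BSA-supplemented, HEPES-buffered Ham's F12, pH 7.4 / Probe or stimulus: DiI-labelled HDL at 10 µg/mL final / Timing: compound with DiI-HDL co-incubation, 3 h at 37 °C / Technique: bottom-read cell fluorescence after medium removal, ex 550/em 595 nm / Measure: HDL uptake via cellular fluorescence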
Wnt act = activates Wnt/beta-catenin signaling in a reporter cell assay | activator, plate reader | activation, % at 9.35 µM | hit rate 1.2% among 300,000; in the data active means activation above about 30%, passing the limit was not always enough; inconclusive means no clear call, values can overlap the other calls;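 further: 0% = neutral control wells and 100% = positive control wells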
MITF TRPM1 HTS = increases MITF-driven TRPM1 promoter luciferase signal; SK-MEL-5 TRPM1-promoter luciferase, 24 h; % of positive control, neutral wells = 0; activation, % at 12.5 µM; hit rate 0.75% among 300,000; AID 588334;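 active means mean activation of at least 80% with every replicate also reaching 80%; inconclusive means mean reaches 80% but some replicate falls short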;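 further: 0% = neutral control wells and 100% = parthenolide positive control wells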
HSF1 activator = increases HSF-1 driven luciferase reporter signal. NIH3T3-HGL HSF-1 luciferase reporter, MG132, 8 h; 100% = twice DMSO control signal. activation, % at 9 µM. hit rate 1.7% among 300,000;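 active means mean replicate activation of at least 50% with a set share of replicates each reaching 50%; inconclusive means only one of those two conditions met; inactive means mean below 50% and too few replicates reaching it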;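 further: 0% = median of the neutral control wells and 100% = twice that signal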
SR-BI HDL uptake = blocks mouse SR-BI lipid uptake from DiI-HDL; Q61009; hit rate 0.96% among 320,000; ldlA[mSR-BI] CHO cells, DiI-HDL uptake fluorescence, 3 h; inhibition, % at 12.5 µM; AID 488896;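 active means mean replicate inhibition of at least 70% and a set share of replicates each scoring 70 or more; inconclusive means meets just one of the two criteria; inactive means fails both criteria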;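 further: 0% = median of neutral control wells and 100% = median of positive control wells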
Target sequence (Q61009 whole entry, looked up): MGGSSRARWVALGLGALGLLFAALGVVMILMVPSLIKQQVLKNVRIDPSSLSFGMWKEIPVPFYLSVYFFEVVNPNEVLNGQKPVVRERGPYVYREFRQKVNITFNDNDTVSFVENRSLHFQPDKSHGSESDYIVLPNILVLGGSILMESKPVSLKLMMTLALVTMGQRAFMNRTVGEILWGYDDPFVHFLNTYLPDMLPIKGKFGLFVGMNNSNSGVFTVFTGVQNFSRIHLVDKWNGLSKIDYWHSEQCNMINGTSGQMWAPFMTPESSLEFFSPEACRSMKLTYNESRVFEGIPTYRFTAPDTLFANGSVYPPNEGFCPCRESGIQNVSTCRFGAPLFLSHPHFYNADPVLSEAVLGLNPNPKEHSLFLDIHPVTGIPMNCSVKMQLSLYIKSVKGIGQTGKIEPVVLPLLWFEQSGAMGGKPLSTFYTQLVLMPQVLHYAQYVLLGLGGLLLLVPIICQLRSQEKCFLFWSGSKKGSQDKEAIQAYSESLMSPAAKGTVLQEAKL
The depositor's hits bear a star; ? = inconclusive; / = no result shown. Sampled rows, rich in hits. Any-hit rate of the full collection: about 3.6%.

SMILES	SR-BI uptake up	Wnt act	MITF TRPM1 HTS	HSF1 activator	SR-BI HDL uptake
Cc1cc(C)n(-c2ccc(C(=O)N3CCN(c4ccccn4)CC3)cc2)n1	-34	-2	1	/	34
COC(=O)C[C@H]1C=C[C@@H](NC(=O)C2CC2)[C@@H](CO)O1	/	45*	/	/	/
CC(C)(C)OC(=O)N1CCC2CCN(S(C)(=O)=O)CC21 (configuration not stated)	/	0	/	/	/
O=C1c2ccccc2C(=O)N1N=Cc1ccc2c(c1)OCO2	/	52*	/	/	/
FC(F)(F)c1ccccc1Cc1c(-c2ccc(Cl)cc2)nc2c3ccccc3ccn12	/	-1	/	/	/
Cc1csc(NC(=O)c2sccc2C)n1	-13	48*	30	42	13
CCCCc1ccc(-c2ccc(Br)cc2)nc1	2	24	43	58*	-2
COc1ccc(NC(=O)c2ccccc2NS(C)(=O)=O)cc1OC	10	/	6	0	-10
O=c1oc(CCO)cc2ccc(C#Cc3ccsc3)cc12	3	33*	115*	/	-3
O=S(=O)(c1ccc(Cl)c(Cl)c1)c1snnc1-c1ccccc1	-27	/	-88	431*	27
Cc1ccc2c(c1)COc1c3ccc(C(=O)N4CCCCC4)cc3nn1-2	-41	21	?	12	41
Cc1cc(C)c(NC(=O)COC(=O)C23CC4CC(CC(O)(C4)C2)C3)c(Cl)c1	10	4	0	/	-10
Cc1ccc(Cl)cc1-c1cc(C(=O)NCc2cc(C(F)(F)F)cc(C(F)(F)F)c2)[nH]n1	/	-1	/	/	/
Clc1ccccc1Nc1nc(-c2cccnc2)cs1	-2	55*	66	28	2
O=C(CNc1ccc(C(F)(F)F)cc1)Nc1cccc(S(=O)(=O)N2CCCCC2)c1	/	-1	/	/	/
CC(=O)Cn1cnc2sc(-c3ccccc3)cc2c1=O	4	37*	88*	8	-4
O=C1c2ccccc2C(Nc2ccc3c(c2)OCO3)N1Cc1ccc2c(c1)OCO2 (configuration not stated)	-1	3	19	31	1
O=C1S/C(=C/c2ccc(N3CCOCC3)o2)C(=O)N1Cc1ccc(F)cc1	7	-6	/	155*	-7
NC(=O)C1CC(=O)N(c2ccc(OCC(=O)Nc3ccc(F)cc3)cc2)C1 (configuration not stated)	5	3	8	/	-5
Cc1sc2ncnc(Nc3ccc(N4CCOCC4)cc3)c2c1-c1ccccc1	-76	-5	-3	2	76*
Cc1ccc(C(=O)/C=C/Nc2ccc([N+](=O)[O-])cc2Br)cc1	-10	11	87*	-4	10
O=C(NCCc1ccccc1)c1noc2c1CCCCC2	5	/	107*	2	-5
COC(=O)CC#C[C@H](C)[C@@H](NS(C)(=O)=O)C(C)(C)COCc1ccccc1	/	0	/	/	/
CCOC(=O)c1ccccc1NC(=O)/C=C/C(=O)O	-8	-2	1	1	8
O=C(N/N=C/c1c(-c2ccccc2)[nH]c2ccccc12)c1cccnc1	-75	3	22	-41	75*
SMILES	SR-BI uptake up	Wnt act	MITF TRPM1 HTS	HSF1 activator	SR-BI HDL uptake
CN(C)CCNc1nc2sc3c(c2c(=O)n1-c1ccccc1)CCCCC3	7	-6	/	50*	-7
COc1cccc(C(=O)N2CCN(c3ncccn3)CC2)c1	7	/	3	6	-7
CC(C)c1ccc(C2CC(c3ccc(Br)cc3)=NN2C(N)=S)cc1 (configuration not stated)	-5	/	47	74*	5
O=C1/C(=C/c2ccco2)SC(=S)N1CCC(=O)N1CCCCC1CCO (configuration not stated)	-3	0	-9	55*	3
CN(c1ccc(C(=O)N2CCCCCC2)cc1)S(=O)(=O)c1ccc(Cl)cc1	-71	-1	-19	1	71*
CC(NC(=O)c1csc2ccccc12)C1CCCO1 (configuration not stated)	22	/	19	3	-22
O=C(O)CCCC[n+]1ccccc1	/	1	/	/	/
COc1ccccc1Nc1nc(-c2sc(NC(=O)C(C)(C)C)nc2C)cs1	-85	-12	3	5	85*
Cc1ccc(C2CCN(C(=O)Nc3ccc(F)cc3)C2)cc1 (configuration not stated)	-7	-1	95*	8	7
O=C1C(Cl)=C(Nc2ccccc2)C(=O)c2ccccc21	8	/	-89	0	-8
Nc1c(C(=O)Nc2ccc3c(c2)OCCO3)nnn1Cc1cccc(Cl)c1	4	47*	101*	40	-4
CC(C)(C)S(=O)(=O)N1C[C@@H]2CC(=O)C(CCO)=C2[C@H]1CCO	/	-2	/	/	/
CC1=NNC(=O)C1CC(=O)N/N=C/C(Br)=C/c1ccccc1 (configuration not stated)	4	2	/	-8	-4
O=C(Oc1cccc(/C=N/Nc2nc(Nc3ccccc3)nc(N3CCOCC3)n2)c1)c1ccco1	-48	-1	103*	-16	48
Cc1nc(-c2ccc(NC(=O)c3ccccc3C)cc2)cs1	-30	-1	60	3	30
CN1C(=O)C(C)(C)c2cc(S(=O)(=O)N3CCC(C(=O)NCc4ccc(F)cc4)CC3)ccc21	-2	-3	/	3	2
CCc1nc2c(OCCn3cccc3)cccn2c1N(C)C(=O)C1CC1	/	0	/	/	/
CCOC(=O)/C(=N/Nc1ccc(Cl)cc1)Sc1nnnn1-c1ccc(C)cc1	13	-3	-5	74*	-13
Cc1nc(CSc2ccc(Cl)cc2)cc(NCc2ccccc2)n1	3	/	5	25	-3
Cc1cc(N2CCCC2)ccc1/C=C1\NC(=S)N(C)C1=O	-63	54*	79	47	63
CC[C@]1(C(=O)OC)[C@H]2C(=O)N(Cc3ccccc3)C(=O)[C@H]2[C@H]2CN=C(SCC(=O)c3ccccc3)N21	-39	1	-4	/	39
O=C(CCSc1ccc(Cl)cc1)N1CCCCCC1	16	/	74	107*	-16
C=C(C)C1CC=C(C)/C(=N/NC(=O)COc2ccccc2Cl)C1 (configuration not stated)	-10	/	-2	-2	10
CC(C)(C)c1ccc(S(=O)(=O)NC(=O)C2(C)CCN2C(=O)c2cccc3ccccc23)cc1 (configuration not stated)	/	-3	/	/	/
COCCCNc1ccn2nc(-c3ccc(OCc4ccccc4)cc3)cc2n1	/	1	/	/	/
COc1ccc(N2CCN(C(=O)C(=O)c3cccc([N+](=O)[O-])c3)CC2)cc1	/	0	/	/	/
